Assays:
Plasmodium falciparum [1] = assay: Antimalarial activity against chloroquine-sensitive Plasmodium falciparum 3D7 infected in erythrocytes after 48 hrs by SYBR Green 1-based fluorescence assay; assay type: functional, organism-based; conditions: 3D7, 48 h
Outline: (§1)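 Parasites grown in fresh erythrocytes in RPMI 1640 with 25 mM HEPES, 6.8 mM hypoxanthine, 10% AlbuMAX II, 37 °C under 5% O2/3–5% CO2/N2. Compounds from DMSO stocks tested at 0.156–100 µg/mL in duplicate, with 1% parasitaemia ring stages at 2% haematocrit, 48 h at 37 °C. SYBR Green I lysis buffer added, 1 h dark at room temperature, fluorescence read at 485/535 nm, IC50 by nonlinear fit.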

Plasmodium falciparum [2] = assay: Antimalarial activity against chloroquine-resistant Plasmodium falciparum Dd2 infected in erythrocytes after 48 hrs by SYBR Green 1-based fluorescence assay; assay type: functional, organism-based; conditions: Dd2, 48 h; outline: as §1
MCF7 = assay: Cytotoxicity against human MCF7 cells after 24 hrs by MTT assay; assay type: cell-based; conditions: MCF7, 24 h
Outline: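 MCF-7 grown in RPMI 1640 with 10% heat-inactivated horse serum, 2 mM L-glutamine, antibiotics; 5% CO2, 37 °C. 2 × 10^4 cells/well added to serially diluted compound, 24 h at 37 °C; MTT (5 mg/mL stock) 4 h, then 10% SDS overnight; OD 550 nm (ref 630 nm). Growth inhibition vs cell and medium controls; IC50 as mean ± SD of three experiments.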

[3] = Selectivity index, ratio of IC50 for human MCF7 cells to IC50 for chloroquine-sensitive Plasmodium falciparum 3D7; assay type: toxicity, cell-based; conditions: read-out: Selectivity Index
[4] = Selectivity index, ratio of IC50 for human MCF7 cells to IC50 for chloroquine-resistant Plasmodium falciparum Dd2; assay type: toxicity, cell-based; conditions: read-out: Selectivity Index

CO[C@H]1C=C2[C@@H](CC[C@H](O)C2(C)C)[C@]2(C)C[C@@H](O)[C@]3(C)[C@@H]([C@H](C)C/C=C/C(C)(C)O)CC[C@@]3(C)[C@H]12
IC50 (Plasmodium falciparum [1]): 17.7 µM
IC50 (Plasmodium falciparum [2]): 28.3 µM
IC50 (MCF7): 55.4 µM
selectivity ratio [3]: 3.1
selectivity ratio [4]: 2

C[C@H](C/C=C/C(C)(C)O)[C@H]1CC[C@@]2(C)[C@@H]3[C@@H](O)C=C4[C@@H](CC[C@H](O)C4(C)C)[C@]3(C)CC[C@]12C
IC50 (Plasmodium falciparum [1]): 30.6 µM
IC50 (Plasmodium falciparum [2]): 50.1 µM
selectivity ratio [3]: 1.5
selectivity ratio [4]: 0.9

C[C@H](C/C=C/C(C)(C)O)[C@H]1CC[C@@]2(C)[C@@H]3[C@@H](O)C=C4[C@@H](CC[C@H](O)[C@]4(C)CO)[C@]3(C)CC[C@]12C [BALSAMINAGENIN A]
IC50 (Plasmodium falciparum [1]): 19.1 µM
IC50 (Plasmodium falciparum [2]): 27.3 µM
IC50 (MCF7): 65.1 µM
selectivity ratio [3]: 3.4
selectivity ratio [4]: 2.4

COC(C)(C)/C=C/C[C@@H](C)[C@H]1CC[C@@]2(C)[C@@H]3[C@@H](O)C=C4[C@@H](CC[C@H](O)[C@]4(C)CO)[C@]3(C)CC[C@]12C [BALSAMINAGENIN B]
IC50 (Plasmodium falciparum [1]): 18.7 µM
IC50 (Plasmodium falciparum [2]): 19.2 µM
IC50 (MCF7): 34 µM
selectivity ratio [3]: 1.8
selectivity ratio [4]: 1.8

C=C(C)[C@@H](O)[C@H](O)C[C@@H](C)[C@H]1CC[C@@]2(C)[C@@H]3[C@@H](O)C=C4[C@@H](CC[C@H](O)[C@]4(C)CO)[C@]3(C)CC[C@]12C [BALSAMINAPENTAOL A]
IC50 (Plasmodium falciparum [1]): 14.6 µM
IC50 (Plasmodium falciparum [2]): 33 µM
selectivity ratio [3]: 3.2
selectivity ratio [4]: 1.4

CC(C)=C[C@H](O)C[C@@H](C)[C@H]1CC[C@@]2(C)[C@@H]3[C@@H](O)C=C4[C@@H](CC[C@H](O)[C@]4(C)CO)[C@]3(C)CC[C@]12C [BALSAMINOL A]
IC50 (Plasmodium falciparum [1]): 17.1 µM
IC50 (Plasmodium falciparum [2]): 23.5 µM
selectivity ratio [3]: 2.3
selectivity ratio [4]: 1.7

CO[C@H]1C=C2[C@@H](CC[C@H](O)[C@]2(C)CO)[C@]2(C)CC[C@]3(C)[C@@H]([C@H](C)C[C@@H](O)C=C(C)C)CC[C@@]3(C)[C@H]12 [BALSAMINOL B]
IC50 (Plasmodium falciparum [1]): 15.2 µM
IC50 (Plasmodium falciparum [2]): 17.9 µM
IC50 (MCF7): 31 µM
selectivity ratio [3]: 2
selectivity ratio [4]: 1.7

CC(C)=CC(=O)C[C@@H](C)[C@H]1CC[C@@]2(C)[C@@H]3C(=O)C=C4[C@@H](CC[C@H](O)[C@]4(C)CO)[C@]3(C)CC[C@]12C [BALSAMINOL C]
IC50 (Plasmodium falciparum [1]): 19.6 µM
IC50 (Plasmodium falciparum [2]): 22.4 µM
IC50 (MCF7): 70.5 µM
selectivity ratio [3]: 3.6
selectivity ratio [4]: 3.2

CC(=O)C[C@@H](C)[C@H]1CC[C@@]2(C)[C@@H]3C(=O)C=C4[C@@H](CC[C@H](O)[C@]4(C)CO)[C@]3(C)CC[C@]12C [BALSAMINOL D]
IC50 (Plasmodium falciparum [1]): 25.9 µM
IC50 (Plasmodium falciparum [2]): 45.6 µM
IC50 (MCF7): > 133 µM
selectivity ratio [3]: > 5.1
selectivity ratio [4]: > 2.9

CC(C)=C[C@H](O)C[C@@H](C)[C@H]1CC[C@@]2(C)[C@@H]3C(=O)C=C4[C@@H](CC[C@H](O)C4(C)C)[C@]3(C)CC[C@]12C [BALSAMINOL E]
IC50 (Plasmodium falciparum [1]): 20.4 µM
IC50 (Plasmodium falciparum [2]): 19.6 µM
IC50 (MCF7): 44.2 µM
selectivity ratio [3]: 2.2
selectivity ratio [4]: 2.3

COC(C)(C)/C=C/C[C@@H](C)[C@H]1CC[C@@]2(C)[C@@H]3[C@@H](O[C@H]4O[C@@H](CO)[C@H](O)[C@H](O)[C@@H]4O)C=C4[C@@H](CC[C@H](O)C4(C)C)[C@]3(C)CC[C@]12C [BALSAMINOSIDE A]
IC50 (Plasmodium falciparum [1]): 4.6 µM
IC50 (Plasmodium falciparum [2]): 4 µM
IC50 (MCF7): 19 µM
selectivity ratio [3]: 4.2
selectivity ratio [4]: 4.7

C[C@H](C/C=C/C(C)(C)O)[C@H]1CC[C@@]2(C)[C@@H]3[C@@H](O)C=C4[C@@H](CC[C@H](O)C4(C)C)[C@]3(C)C[C@@H](O)[C@]12C [CUCURBALSAMINOL A]
IC50 (Plasmodium falciparum [1]): 13.2 µM
IC50 (Plasmodium falciparum [2]): 17.6 µM
IC50 (MCF7): > 133 µM
selectivity ratio [3]: > 10.1
selectivity ratio [4]: > 7.6

CC(C)=C[C@H](O)C[C@@H](C)[C@H]1CC[C@@]2(C)[C@@H]3C=C[C@@]45OC[C@]3(CC[C@]12C)[C@@H]4CC[C@H](O)C5(C)C [KARAVILAGENIN E]
IC50 (Plasmodium falciparum [1]): 7.4 µM
IC50 (Plasmodium falciparum [2]): 8.2 µM
selectivity ratio [3]: 4.2
selectivity ratio [4]: 3.7
